15 molecules from ChEMBL document CHEMBL1131323, “Inhibition of membrane-type 1 matrix metalloproteinase by hydroxamate inhibitors: an examination of the subsite pocket” (J Med Chem, 1998) can be followed below.

A word on the IC50: it is the midpoint of a concentration-inhibition curve.

Structures are written as SMILES.

The target of assay [1] is Matrix metalloproteinase-9 (Homo sapiens, UniProt P14780). Kind of assay: Activity against Matrix metalloprotease-9 (MMP-9).
In assay [2] the target is Stromelysin-1 (Homo sapiens, UniProt P08254). The assay is described as follows: Activity against Matrix metalloprotease-3 (MMP-3). The method, boiled down: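 MMP-3 purified from human fibroblast culture medium, used at 0.3 U/mL. Substrate was radiolabeled proteoglycan entrapped in polyacrylamide particles (3.5 mg dry beads). IC50 values read from dose-dependent inhibition curves.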
Stromelysin-1, sequence (P08254 whole entry): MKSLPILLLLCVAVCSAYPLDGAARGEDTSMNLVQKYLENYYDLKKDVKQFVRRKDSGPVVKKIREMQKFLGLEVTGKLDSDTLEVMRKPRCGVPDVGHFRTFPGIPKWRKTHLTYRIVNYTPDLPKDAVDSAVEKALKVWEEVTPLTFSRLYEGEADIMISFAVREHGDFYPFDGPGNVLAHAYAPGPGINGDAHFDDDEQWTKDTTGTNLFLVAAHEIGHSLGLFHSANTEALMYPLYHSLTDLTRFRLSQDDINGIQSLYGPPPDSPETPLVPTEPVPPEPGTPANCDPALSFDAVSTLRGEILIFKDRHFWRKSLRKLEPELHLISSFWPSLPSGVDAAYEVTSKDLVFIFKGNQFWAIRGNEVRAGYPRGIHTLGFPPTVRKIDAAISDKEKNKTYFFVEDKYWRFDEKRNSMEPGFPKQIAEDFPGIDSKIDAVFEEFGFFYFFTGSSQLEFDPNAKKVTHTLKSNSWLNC

Assay [3] concerns the target T1, Interstitial collagenase (Homo sapiens, UniProt P03956).
T1 sequence (P03956 whole entry): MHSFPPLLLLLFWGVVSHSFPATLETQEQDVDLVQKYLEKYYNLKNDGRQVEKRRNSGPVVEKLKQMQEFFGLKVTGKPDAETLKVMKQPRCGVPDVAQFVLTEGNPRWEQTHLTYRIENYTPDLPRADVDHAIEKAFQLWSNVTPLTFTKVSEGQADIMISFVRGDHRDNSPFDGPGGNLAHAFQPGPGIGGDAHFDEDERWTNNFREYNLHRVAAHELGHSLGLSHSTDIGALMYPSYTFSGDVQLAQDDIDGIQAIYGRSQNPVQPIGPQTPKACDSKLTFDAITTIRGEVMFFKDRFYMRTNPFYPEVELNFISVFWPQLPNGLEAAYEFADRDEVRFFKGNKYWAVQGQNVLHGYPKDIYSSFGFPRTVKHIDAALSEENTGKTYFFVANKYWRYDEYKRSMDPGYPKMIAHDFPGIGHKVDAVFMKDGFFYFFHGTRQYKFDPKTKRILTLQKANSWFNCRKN
Kind of assay: Activity against Matrix metalloprotease-1 (MMP-1).

The target of assay [4] is 72 kDa type IV collagenase (Homo sapiens, UniProt P08253). The assay is described as follows: Activity against Matrix metalloprotease-2 (MMP-2).
72 kDa type IV collagenase, sequence (P08253 whole entry, the tested form may be a part): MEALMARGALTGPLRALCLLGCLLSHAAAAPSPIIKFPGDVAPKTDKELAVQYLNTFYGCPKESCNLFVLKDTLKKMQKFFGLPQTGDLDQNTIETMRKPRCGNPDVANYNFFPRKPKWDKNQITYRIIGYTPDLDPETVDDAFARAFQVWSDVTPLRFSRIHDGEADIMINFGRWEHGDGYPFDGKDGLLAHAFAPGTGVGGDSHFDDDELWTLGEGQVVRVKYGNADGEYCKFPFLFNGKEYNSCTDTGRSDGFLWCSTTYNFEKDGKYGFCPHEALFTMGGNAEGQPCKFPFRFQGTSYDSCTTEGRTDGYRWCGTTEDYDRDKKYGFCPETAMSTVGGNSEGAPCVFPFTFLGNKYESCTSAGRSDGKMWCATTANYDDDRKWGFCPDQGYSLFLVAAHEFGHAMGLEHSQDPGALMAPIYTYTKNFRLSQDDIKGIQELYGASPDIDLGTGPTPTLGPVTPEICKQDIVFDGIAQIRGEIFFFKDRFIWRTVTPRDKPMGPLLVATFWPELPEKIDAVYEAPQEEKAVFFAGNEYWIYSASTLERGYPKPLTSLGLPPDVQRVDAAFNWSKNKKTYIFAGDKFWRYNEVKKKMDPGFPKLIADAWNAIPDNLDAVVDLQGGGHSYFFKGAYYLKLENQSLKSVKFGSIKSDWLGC
The target in assay [5] is Matrix metalloproteinase-14 (Homo sapiens, UniProt P50281). Kind of assay: Activity against deletion mutant of MT1-MMP lacking the transmembrane domain (deltaMT1).

Matrix metalloproteinase-9, sequence (P14780 whole entry): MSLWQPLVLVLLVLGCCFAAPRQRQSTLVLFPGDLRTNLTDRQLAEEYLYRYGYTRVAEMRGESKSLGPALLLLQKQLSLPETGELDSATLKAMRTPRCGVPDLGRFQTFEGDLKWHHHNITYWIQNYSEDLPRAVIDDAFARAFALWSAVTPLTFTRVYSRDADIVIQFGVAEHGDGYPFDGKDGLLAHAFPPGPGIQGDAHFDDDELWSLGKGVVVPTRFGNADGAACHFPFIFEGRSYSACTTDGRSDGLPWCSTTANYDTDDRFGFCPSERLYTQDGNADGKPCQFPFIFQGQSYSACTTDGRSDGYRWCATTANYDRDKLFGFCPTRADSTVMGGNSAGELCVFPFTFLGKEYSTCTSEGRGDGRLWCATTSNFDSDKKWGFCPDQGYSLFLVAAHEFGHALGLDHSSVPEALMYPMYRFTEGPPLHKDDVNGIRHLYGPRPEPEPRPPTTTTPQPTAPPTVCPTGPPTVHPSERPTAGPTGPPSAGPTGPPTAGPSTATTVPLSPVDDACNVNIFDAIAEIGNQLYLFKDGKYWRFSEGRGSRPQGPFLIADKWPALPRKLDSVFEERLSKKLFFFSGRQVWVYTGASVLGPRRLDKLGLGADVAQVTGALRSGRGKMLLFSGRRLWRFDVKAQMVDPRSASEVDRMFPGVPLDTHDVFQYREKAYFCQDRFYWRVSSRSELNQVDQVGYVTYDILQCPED

Regarding `CNC(=O)[C@@H](NC(=O)[C@H](CCc1ccccc1)CC(=O)NO)c1ccccc1`, the half-maximal inhibitory concentration (IC50) in assay [1] worked out at 11 nM; in assay [2] it was 17 nM; in assay [3], 92 nM; in assay [4] it was 46.3 nM; in assay [5], 105 nM.

Take `CNC(=O)[C@@H](NC(=O)[C@H](CC(C)C)[C@H](C)C(=O)NO)c1ccccc1`: the IC50 in assay [1] turned out to be 3.9 nM; in assay [2], 1.9 nM; in assay [3], 3 nM; in assay [4], 7.5 nM; in assay [5], 56 nM.

Turning to `CNC(=O)[C@@H](NC(=O)[C@H](CC(C)C)[C@H](C)C(=O)NO)C1CCCCC1`, the figures for the IC50 in assay [1], in assay [3] and in assay [5] were 0.9 nM, 2.9 nM and 13 nM, respectively.

As for `CNC(=O)[C@@H](NC(=O)[C@H](CCCc1ccccc1)CC(=O)NO)C(C)C`, the IC50 in assay [1] came to 2.8 nM; in assay [3], 93 nM; in assay [5] it was 2.5 nM.

Take `CNC(=O)[C@@H](NC(=O)[C@H](CCCc1ccccc1)CC(=O)NO)C(C)(C)C`: the half-maximal inhibitory concentration (IC50) is 1.3 nM in assay [1] and 1.9 nM in assay [5].

For `CNC(=O)[C@H](Cc1cccc2c1CCCC2)NC(=O)[C@H](CC(C)C)[C@H](C)C(=O)NO`, the 50% inhibitory concentration (IC50) in assay [1] came out at 0.3 nM; in assay [2] it was 0.6 nM; in assay [3], 0.3 nM; in assay [4], 0.3 nM; in assay [5], 2.08 nM.

Turning to `CNC(=O)[C@@H](NC(=O)[C@@H](CC(=O)NO)CC(C)C)c1ccccc1`, the IC50 came to 14 nM in assay [1]; 4.4 nM in assay [2]; 15 nM in assay [3]; 42.5 nM in assay [4]; 19.3 nM in assay [5].

With `CNC(=O)[C@@H](NC(=O)[C@@H](CC(=O)NO)CC(C)C)C1CCCCC1`, the IC50 in assay [1] turned out to be 5 nM; in assay [2], 2.3 nM; in assay [3] it was 5.4 nM; in assay [4] it was 8.4 nM; in assay [5], 2.3 nM.

As for `CNC(=O)[C@@H](NC(=O)[C@H](CCCc1ccccc1)CC(=O)NO)c1ccccc1`, the half-maximal inhibitory concentration (IC50) was 3.3 nM in assay [1]; 9.6 nM in assay [2]; 89 nM in assay [3]; 3.2 nM in assay [4]; 8.5 nM in assay [5].

`CCCCCCCCC[C@H](CC(=O)NO)C(=O)N[C@H](C(=O)NC)c1ccccc1`: the IC50 stood at 0.2 nM in assay [1]; 100 nM in assay [2]; 90 nM in assay [3]; 1.6 nM in assay [4]; 17.6 nM in assay [5].

Regarding `CNC(=O)[C@@H](NC(=O)[C@H](CC(C)C)[C@H](CN1CCOCC1)C(=O)NO)c1ccccc1`, the IC50 was determined as 45 nM in assay [1], 61 nM in assay [2], 3.5 nM in assay [3] and 72 nM in assay [5].

`CNC(=O)[C@@H](NC(=O)C(CC(C)C)C(O)C(=O)NO)C(C)(C)C` (single isomer, unassigned) returned an IC50 in assay [5] of 1.82 nM.

In the case of `CNC(=O)[C@H](Cc1ccccc1)NC(=O)[C@H](CC(C)C)[C@H](CSc1cccs1)C(=O)NO` [BATIMASTAT], the IC50 was 0.2 nM in assay [1] and 3 nM in assay [5].

Turning to `CNC(=O)[C@H](Cc1c[nH]c2ccccc12)NC(=O)[C@@H](CC(=O)NO)CC(C)C` [ILOMASTAT], the results for the IC50 in assay [2] and in assay [5] were 1.9 nM and 13.4 nM, respectively.

In the case of `CNC(=O)[C@@H](NC(=O)[C@@H](CC(=O)NO)CC(C)C)C(C)(C)C` [RO-319790], the half-maximal inhibitory concentration (IC50) worked out at 12 nM in assay [1], 3 nM in assay [3], 7.4 nM in assay [4] and 1.9 nM in assay [5].
